Assay results from ChEMBL document CHEMBL4251685, “Microthecaline A, a Quinoline Serrulatane Alkaloid from the Roots of the Australian Desert Plant Eremophila microtheca” (J Nat Prod, 2018).
Calls of active or inactive are those of the source. No cut-off for these calls is given here.

Assays:
HEK293 = experiment: Cytotoxicity against HEK293 cells assessed as inhibition of cell growth at 10 uM after 72 hrs by alamar blue assay; assay type: cell-based; conditions: human, hek293, 72 h
Plasmodium falciparum [1] = experiment: Antimalarial activity against chloroquine-resistant Plasmodium falciparum Dd2 at 10 uM after 72 hrs by DAPI staining based fluorescence assay; assay type: functional, organism-based
Plasmodium falciparum [2] = experiment: Antimalarial activity against chloroquine-sensitive Plasmodium falciparum 3D7 at 10 uM after 72 hrs by DAPI staining based fluorescence assay; assay type: functional, organism-based
[3] = Selectivity index, ratio of IC50 for HEK293 cells to IC50 for chloroquine-resistant Plasmodium falciparum Dd2; assay type: toxicity; conditions: human; read-out: Ratio IC50
Plasmodium falciparum [4] = experiment: Antimalarial activity against chloroquine-resistant Plasmodium falciparum Dd2 after 72 hrs by DAPI staining based fluorescence assay; assay type: functional, organism-based; conditions: Dd2, 72 h
[5] = Selectivity index, ratio of IC50 for HEK293 cells to IC50 for chloroquine-sensitive Plasmodium falciparum 3D7; assay type: toxicity; conditions: human; read-out: Ratio IC50
Plasmodium falciparum [6] = experiment: Antimalarial activity against chloroquine-sensitive Plasmodium falciparum 3D7 after 72 hrs by DAPI staining based fluorescence assay; assay type: functional, organism-based; conditions: 3D7, 72 h
[7] = Cytotoxicity against HEK293 cells assessed as inhibition of cell growth at 80 uM after 72 hrs by alamar blue assay relative to control; assay type: cell-based; conditions: human, read-out: GI
Procedure, shortened: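 HEK293 human embryonic kidney cells; the reported value is the average percent inhibition measured at 80 μM.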

SMILES | selectivity ratio [3] | IC50 (Plasmodium falciparum [4]) | selectivity ratio [5] | further results
CCN(CC)CCCC(C)Nc1ccnc2cc(Cl)ccc12 (stereo not drawn) [CHLOROQUINE] |  |  |  | growth inhibition (GI) (HEK293): Not Active
COc1cc(C)c2ncc(CCC=C(C)C)c3c2c1[C@H](C)CC3 |  |  |  | Activity (Plasmodium falciparum [1]): inactive; Activity (Plasmodium falciparum [2]): inactive
C[C@H]1[C@H](OC(=O)CCC(=O)O)O[C@@H]2O[C@@]3(C)CC[C@H]4[C@H](C)CC[C@@H]1[C@@]24OO3 [ARTESUNATE] | 10000 | 0.001 µM | 11600 | 
COc1ccc(C[C@H](N)C(=O)N[C@H]2[C@@H](O)[C@H](n3cnc4c(N(C)C)ncnc43)O[C@@H]2CO)cc1 [PUROMYCIN] | 10.5 |  | 9 | 
CC(C)=CCCc1cnc2c(C)cc(O)c3c2c1CC[C@H]3C | 2.3 | 17.2 µM | 5.2 | IC50 (Plasmodium falciparum [6]): 7.7 µM; inhibition at 72 h, 80 µM [7]: 62%
